# Experimental data taken from ChEMBL document CHEMBL1132231, “New generation dopaminergic agents. 6. Structure-activity relationship studies of a series of 4-(aminoethoxy)indole and 4-(aminoethoxy)indolone derivatives based on the newly discovered 3-hydroxyphenoxyethylamine D2 template” (J Med Chem, 1999).
# How the values were obtained:
# [1] = target: D(2) dopamine receptor (Rattus norvegicus) (UniProt P61169); assay: Ratio of Dopamine D2 receptor (low)and Dopamine D2 receptor (high)
# How it was run: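 Ratio Ki(low)/Ki(high). Ki(low) comes from displacement of 1 nM [3H]spiperone in striatal membranes with 1 mM GppNHp and NaCl, 37 °C for 5 min. […] Both Ki values derived by Cheng-Prusoff from nine concentrations in triplicate; the ratio serves as an estimate of intrinsic activity.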
# [2] = target: T1, Adrenergic receptor alpha-1 (Rattus norvegicus, UniProt P15823+P23944+P43140); assay: In vitro binding affinity towards alpha-1 adrenergic receptor by the displacement of [3H]prazosin radioligand in rat cortical homogenates
# T1 sequence (P15823 whole entry): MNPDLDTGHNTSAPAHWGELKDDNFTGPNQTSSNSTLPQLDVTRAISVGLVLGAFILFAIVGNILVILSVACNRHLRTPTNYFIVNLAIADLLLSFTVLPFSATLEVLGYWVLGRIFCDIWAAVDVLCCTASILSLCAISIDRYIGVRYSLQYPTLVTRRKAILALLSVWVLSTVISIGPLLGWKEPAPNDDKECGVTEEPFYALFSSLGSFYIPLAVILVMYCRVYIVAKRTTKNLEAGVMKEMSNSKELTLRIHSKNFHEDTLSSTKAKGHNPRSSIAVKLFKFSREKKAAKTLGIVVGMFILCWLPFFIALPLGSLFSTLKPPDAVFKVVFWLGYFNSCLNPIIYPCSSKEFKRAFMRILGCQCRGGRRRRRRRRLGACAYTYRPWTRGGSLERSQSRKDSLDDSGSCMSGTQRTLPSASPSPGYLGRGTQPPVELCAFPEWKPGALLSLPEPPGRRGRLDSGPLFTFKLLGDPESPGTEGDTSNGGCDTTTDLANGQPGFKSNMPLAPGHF
# T1 sequence (P23944 whole entry): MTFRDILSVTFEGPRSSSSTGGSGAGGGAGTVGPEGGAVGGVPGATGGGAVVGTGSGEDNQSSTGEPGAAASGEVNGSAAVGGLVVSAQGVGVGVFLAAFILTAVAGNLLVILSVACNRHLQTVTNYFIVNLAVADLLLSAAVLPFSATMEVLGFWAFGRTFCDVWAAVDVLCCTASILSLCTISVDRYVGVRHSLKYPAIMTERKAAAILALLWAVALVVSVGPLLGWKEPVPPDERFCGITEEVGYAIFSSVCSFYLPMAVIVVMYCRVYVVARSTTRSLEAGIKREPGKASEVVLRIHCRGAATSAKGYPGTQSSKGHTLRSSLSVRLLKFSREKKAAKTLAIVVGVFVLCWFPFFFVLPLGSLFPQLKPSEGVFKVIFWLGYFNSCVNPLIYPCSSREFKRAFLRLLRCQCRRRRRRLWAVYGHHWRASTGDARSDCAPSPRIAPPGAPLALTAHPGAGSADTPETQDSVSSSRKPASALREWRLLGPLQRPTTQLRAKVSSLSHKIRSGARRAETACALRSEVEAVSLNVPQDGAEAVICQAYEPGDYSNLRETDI
# T1 sequence (P43140 whole entry): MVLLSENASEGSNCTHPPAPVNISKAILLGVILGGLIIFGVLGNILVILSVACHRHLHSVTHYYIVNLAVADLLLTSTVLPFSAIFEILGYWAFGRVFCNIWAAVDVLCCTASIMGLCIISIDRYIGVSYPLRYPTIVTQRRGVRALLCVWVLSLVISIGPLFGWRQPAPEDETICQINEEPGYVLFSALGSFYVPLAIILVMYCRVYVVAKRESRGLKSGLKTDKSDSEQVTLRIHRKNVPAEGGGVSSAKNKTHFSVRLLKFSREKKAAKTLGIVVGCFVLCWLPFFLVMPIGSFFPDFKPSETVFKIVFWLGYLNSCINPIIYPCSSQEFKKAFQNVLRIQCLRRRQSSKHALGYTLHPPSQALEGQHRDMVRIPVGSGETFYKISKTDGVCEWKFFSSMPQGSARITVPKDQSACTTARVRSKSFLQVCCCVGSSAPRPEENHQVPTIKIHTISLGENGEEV
# How it was run: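 Rat cortical homogenates labelled with [3H]prazosin (0.2 nM), incubated 30 min at 25 °C. Stopped with cold 50 mM Tris pH 7.4, then rapid filtration. Triplicate, at least eight concentrations. Nonlinear regression gave IC50, converted to apparent Ki by Cheng-Prusoff. Means of at least two experiments ± SEM; values without SEM are single determinations.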
# [3] = target: T2, D(2) dopamine receptor (Rattus norvegicus, UniProt P61169); assay: In vitro high binding affinity towards Dopamine receptor D2 by the displacement of [3H]quinpirole radioligand in rat striatal membranes; format: cell membranes, Membrane
# [4] = target: T3, 5-hydroxytryptamine receptor 1A (Rattus norvegicus, UniProt P19327); assay: The compound was tested for binding affinity on [3H]8-OH-DPAT as specific ligand on 5-hydroxytryptamine 1A receptor in rat hippocampus; format: tissue-based
# T3 sequence (P19327 whole entry): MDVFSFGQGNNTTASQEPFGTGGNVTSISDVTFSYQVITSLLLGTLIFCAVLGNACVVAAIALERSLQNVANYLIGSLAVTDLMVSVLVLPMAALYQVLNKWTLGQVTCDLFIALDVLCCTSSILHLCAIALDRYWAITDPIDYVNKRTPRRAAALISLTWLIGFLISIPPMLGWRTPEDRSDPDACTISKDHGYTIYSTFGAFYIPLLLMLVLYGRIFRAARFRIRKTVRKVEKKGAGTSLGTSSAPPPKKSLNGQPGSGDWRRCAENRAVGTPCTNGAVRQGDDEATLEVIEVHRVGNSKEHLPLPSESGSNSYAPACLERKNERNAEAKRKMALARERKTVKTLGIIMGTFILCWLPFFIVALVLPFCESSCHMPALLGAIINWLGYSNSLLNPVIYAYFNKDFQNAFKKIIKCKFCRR
# How it was run: (§1)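 Rat hippocampal homogenates labelled with [3H]-8-OH-DPAT (1.8 nM), incubated 10 min at 37 °C. Stopped with cold 50 mM Tris pH 7.7. Test compounds run in triplicate at at least eight concentrations. IC50 found by nonlinear regression and converted to apparent Ki by Cheng-Prusoff. Ki values are means of at least two experiments ± SEM; values without SEM are single determinations.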
# [5] = target: T2, D(2) dopamine receptor; assay: In vitro low binding affinity towards Dopamine receptor D2 by the displacement of [3H]spiperone radioligand in rat striatal membranes; format: cell membranes, Membrane
# [6] = target: T3, 5-hydroxytryptamine receptor 1A; assay: In vitro binding affinity towards 5-hydroxytryptamine 1A r receptor by the displacement of [3H]8-OH-DPAT radioligand in rat hippocampal homogenates; format: tissue-based, Hippocampus; how it was run: as §1
# Sequence of D(2) dopamine receptor (Rattus norvegicus) (P61169 whole entry): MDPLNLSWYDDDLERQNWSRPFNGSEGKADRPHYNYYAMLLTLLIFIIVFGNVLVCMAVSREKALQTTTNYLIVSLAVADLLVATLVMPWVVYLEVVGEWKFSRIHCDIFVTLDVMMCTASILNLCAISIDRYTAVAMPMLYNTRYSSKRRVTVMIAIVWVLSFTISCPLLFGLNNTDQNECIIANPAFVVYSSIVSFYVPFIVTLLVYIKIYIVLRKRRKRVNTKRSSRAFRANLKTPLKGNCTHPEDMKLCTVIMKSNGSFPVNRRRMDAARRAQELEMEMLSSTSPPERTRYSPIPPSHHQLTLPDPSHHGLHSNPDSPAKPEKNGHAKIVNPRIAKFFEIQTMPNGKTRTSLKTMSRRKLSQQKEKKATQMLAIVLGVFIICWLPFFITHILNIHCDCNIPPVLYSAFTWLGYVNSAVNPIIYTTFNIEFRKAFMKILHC
# T2 sequence (P61169 whole entry): as above
SMILES,Ratio [1],Ki [2],Ki [3],Ki [4],Ki [5],Ki [6]
O=C(c1c[nH]c2cccc(OCCNCc3ccccc3)c12)C(F)(F)F,6,60 nM,3 nM,30 nM,16.6 nM,
Clc1c[nH]c2cccc(OCCNCCCCc3ccccc3)c12,3,8.5 nM,4.8 nM,,15.7 nM,0.5 nM
c1ccc(CNCCOc2cccc3[nH]ccc23)cc1,4,675 nM,9.7 nM,18 nM,39.3 nM,
